Experimental data: ChEMBL document CHEMBL1123178, “Preparation and evaluation of radioiodinated (iodophenyl)cholines and their morpholinium and piperidinium analogues as myocardial perfusion imaging agents” (J Med Chem, 1986)

How the values were obtained:
[1] = Distribution in the muscle after 120 min of intravenous administration; format: ADME, tissue-based, Muscle tissue; conditions: 2 h
How it was run: (§1)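 Swiss white mice (20-25 g) anesthetized with sodium pentobarbital (80 mg/kg ip), then given 0.1-0.2 mL (74 kBq) of radioiodinated compound or 201Tl+ by tail-vein injection. Four mice per time point were killed by cardiac puncture/exsanguination at 5, 15, 30 and 60 min (some also at 90 and 120 min). Organs were excised, washed, blotted and weighed, blood was sampled, and radioactivity was counted against injection standards. Values are percent injected dose/g.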

[2] = Distribution in the lung after 30 min of intravenous administration; format: ADME, tissue-based; conditions: 0.5 h; how it was run: as §1
[3] = Distribution in the liver after 15 min of intravenous administration; format: ADME, tissue-based; conditions: 0.25 h; how it was run: as §1
[4] = Distribution in the spleen after 60 min of intravenous administration; format: ADME, tissue-based; conditions: 1 h; how it was run: as §1
[5] = Distribution in the liver after 90 min of intravenous administration; format: ADME, tissue-based; conditions: 1.5 h; how it was run: as §1
[6] = Distribution in the heart after 30 min of intravenous administration; format: ADME, tissue-based; conditions: 0.5 h; how it was run: as §1
[7] = Distribution in the kidneys after 30 min of intravenous administration; format: ADME, tissue-based, Kidney; conditions: 0.5 h; how it was run: as §1
[8] = Distribution in the lung after 60 min of intravenous administration; format: ADME, tissue-based; conditions: 1 h; how it was run: as §1
[9] = Distribution in the heart after 90 min of intravenous administration; format: ADME, tissue-based; conditions: 1.5 h; how it was run: as §1
[10] = Distribution in the bone after 60 min of intravenous administration; format: ADME, tissue-based, Bone element; conditions: 1 h; how it was run: as §1
[11] = Distribution in the muscle after 5 min of intravenous administration; format: ADME, tissue-based, Muscle tissue; how it was run: as §1
[12] = Distribution in the muscle after 15 min of intravenous administration; format: ADME, tissue-based, Muscle tissue; conditions: 0.25 h; how it was run: as §1
Mus musculus = assay: Distribution in the muscle after 30 min of intravenous administration; format: ADME, organism-based, Muscle tissue; conditions: in vivo, 0.5 h; how it was run: as §1
[13] = Distribution in the liver after 120 min of intravenous administration; format: ADME, tissue-based; conditions: 2 h; how it was run: as §1
[14] = Distribution in the heart after 5 min of intravenous administration; format: ADME, tissue-based; how it was run: as §1
[15] = Distribution in the heart after 120 min of intravenous administration; format: ADME, tissue-based; conditions: 2 h; how it was run: as §1
[16] = Distribution in the blood after 15 min of intravenous administration; format: ADME, tissue-based; conditions: 0.25 h; how it was run: as §1
[17] = Distribution in the spleen after 15 min of intravenous administration; format: ADME, tissue-based; conditions: 0.25 h; how it was run: as §1
[18] = Distribution in the bone after 120 min of intravenous administration; format: ADME, tissue-based, Bone element; conditions: 2 h; how it was run: as §1
[19] = Distribution in the muscle after 90 min of intravenous administration; format: ADME, tissue-based, Muscle tissue; conditions: 1.5 h; how it was run: as §1
[20] = Distribution in the spleen after 5 min of intravenous administration; format: ADME, tissue-based; how it was run: as §1
[21] = Distribution in the kidneys after 60 min of intravenous administration; format: ADME, tissue-based, Kidney; conditions: 1 h; how it was run: as §1
[22] = Distribution in the spleen after 120 min of intravenous administration; format: ADME, tissue-based; conditions: 2 h; how it was run: as §1
[23] = Distribution in the bone after 90 min of intravenous administration; format: ADME, tissue-based, Bone element; conditions: 1.5 h; how it was run: as §1
[24] = Distribution in the lung after 15 min of intravenous administration; format: ADME, tissue-based; conditions: 0.25 h; how it was run: as §1
[25] = Distribution in the bone after 5 min of intravenous administration; format: ADME, tissue-based, Bone element; how it was run: as §1
[26] = Distribution in the liver after 30 min of intravenous administration; format: ADME, tissue-based; conditions: 0.5 h; how it was run: as §1
[27] = Distribution in the kidneys after 90 min of intravenous administration; format: ADME, tissue-based, Kidney; conditions: 1.5 h; how it was run: as §1
[28] = Distribution in the liver after 60 min of intravenous administration; format: ADME, tissue-based; conditions: 1 h; how it was run: as §1
[29] = Distribution in the blood after 5 min of intravenous administration; format: ADME, tissue-based; how it was run: as §1
[30] = Distribution in the blood after 30 min of intravenous administration; format: ADME, tissue-based; conditions: 0.5 h; how it was run: as §1
[31] = Distribution in the bone after 15 min of intravenous administration; format: ADME, tissue-based, Bone element; conditions: 0.25 h; how it was run: as §1
[32] = Distribution in the liver after 5 min of intravenous administration; format: ADME, tissue-based; how it was run: as §1
[33] = Distribution in the kidneys after 120 min of intravenous administration; format: ADME, tissue-based, Kidney; conditions: 2 h; how it was run: as §1
[34] = Distribution in the blood after 60 min of intravenous administration; format: ADME, tissue-based; conditions: 1 h; how it was run: as §1
[35] = Distribution in the spleen after 90 min of intravenous administration; format: ADME, tissue-based; conditions: 1.5 h; how it was run: as §1
[36] = Distribution in the kidneys after 15 min of intravenous administration; format: ADME, tissue-based, Kidney; conditions: 0.25 h; how it was run: as §1
[37] = Distribution in the blood after 90 min of intravenous administration; format: ADME, tissue-based; conditions: 1.5 h; how it was run: as §1
[38] = Distribution in the lung after 120 min of intravenous administration; format: ADME, tissue-based; conditions: 2 h; how it was run: as §1
[39] = Distribution in the spleen after 30 min of intravenous administration; format: ADME, tissue-based; conditions: 0.5 h; how it was run: as §1
[40] = Distribution in the muscle after 60 min of intravenous administration; format: ADME, tissue-based, Muscle tissue; conditions: 1 h; how it was run: as §1
[41] = Distribution in the kidneys after 5 min of intravenous administration; format: ADME, tissue-based, Kidney; how it was run: as §1
[42] = Distribution in the lung after 90 min of intravenous administration; format: ADME, tissue-based; conditions: 1.5 h; how it was run: as §1
[43] = Distribution in the heart after 60 min of intravenous administration; format: ADME, tissue-based; conditions: 1 h; how it was run: as §1
[44] = Distribution in the blood after 120 min of intravenous administration; format: ADME, tissue-based; conditions: 2 h; how it was run: as §1
[45] = Distribution in the bone after 30 min of intravenous administration; format: ADME, tissue-based, Bone element; conditions: 0.5 h; how it was run: as §1
[46] = Distribution in the heart after 15 min of intravenous administration; format: ADME, tissue-based; conditions: 0.25 h; how it was run: as §1
[47] = Distribution in the lung after 5 min of intravenous administration; format: ADME, tissue-based; how it was run: as §1

C[N+]1(CCOc2cccc(I)c2)CCCCC1
Distribution [1]: 1.1% | Distribution [2]: 4.6% | Distribution [3]: 4.9% | Distribution [4]: 2.6% | Distribution [5]: 2.3% | Distribution [6]: 23.1% | Distribution [7]: 14.1% | Distribution [8]: 3.4% | Distribution [9]: 18.1% | Distribution [10]: 1.5% | Distribution [11]: 0.9% | Distribution [12]: 1% | Distribution (Mus musculus): 1.1% | Distribution [13]: 2% | Distribution [14]: 20% | Distribution [15]: 17.7% | Distribution [16]: 2.4% | Distribution [17]: 3.6% | Distribution [18]: 1.3% | Distribution [19]: 1% | Distribution [20]: 5% | Distribution [21]: 7.4% | Distribution [22]: 2.1% | Distribution [23]: 1.3% | Distribution [24]: 5.5% | Distribution [25]: 1.6% | Distribution [26]: 4.1% | Distribution [27]: 5.3% | Distribution [28]: 2.4% | Distribution [29]: 1.9% | Distribution [30]: 1.9% | Distribution [31]: 2% | Distribution [32]: 12.5% | Distribution [33]: 6% | Distribution [34]: 1.5% | Distribution [35]: 2.1% | Distribution [36]: 24% | Distribution [37]: 1.2% | Distribution [38]: 2.6% | Distribution [39]: 3.4% | Distribution [40]: 1% | Distribution [41]: 40.1% | Distribution [42]: 2.7% | Distribution [43]: 19.5% | Distribution [44]: 1.4% | Distribution [45]: 2% | Distribution [46]: 21.6% | Distribution [47]: 7.3%
